Source: PubChem
Neddylation inh = blocks human cullin neddylation | P61081+Q13564 | inhibition, % at 25 µM | hit rate 0.58% among 360,000 | TR-FRET cullin neddylation, biochemical; in the data active = inhibition above about 36%
CSN inh = inhibitors of human CSN-mediated cullin deneddylation | hit rate 0.38% among 360,000 | inhibition, % at 12.5 µM | Purified CSN, SCF-Nedd8-OG deneddylation, fluorescence polarization | Q92905 | AID 651999;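 active = pattern-corrected inhibition above about 35%, with an unprinted fluorescence ratio check between 0.5 and 1.5, limit read from the data, passing the limit was not always enough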;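 note: 0% = enzyme with substrate and 100% = substrate without enzyme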
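Schedule: reaction 90 min, room temperature / Assay system: HEK293T-derived human Csn5 enzyme / Input: Csn5 at 0.24 nM final / Measure: inhibition of Csn5 cleavage, % / Control set: substrate-only high control, full reaction low control / Technique: fluorescence polarization of the substrate / Buffer or medium: Tris/NaCl/DTT buffer, pH 7.5 / Reagent: SCFSkp2-Nedd8OG substrate at 10 nM final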
PREPL inhibitor = human PREPL enzyme inhibition; Q4J6C6; recombinant PREPL, fluorescence polarization activity-based probe; inhibition, % at 5.96 µM; hit rate 0.68% among 320,000; in the data active = inhibition above about 43%;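 note: 0% = enzyme with DMSO and 100% = wells lacking enzyme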
Tb MetRS inh = Trypanosoma brucei MetRS inhibition; purified T. brucei MetRS, ATP depletion, Kinase-Glo luminescence; inhibition, % at 11.9 µM; hit rate 0.4% among 360,000; AID 624268;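 active = inhibition above a per-plate cutoff of the control wells' mean inhibition plus 3 SD, cut at about 5.5% in these data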;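 note: 0% = DMSO wells median and 100% = median of wells with control inhibitor compound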
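Test system – parasite MetRS enzyme · Reagent – substrates ATP, L-methionine and bulk Escherichia coli tRNA · Doses – 11.9 µM compound single dose, 0.9% DMSO · Times – 15 min enzyme-compound preincubation, 2 h reaction, 10 min detection, 25 °C · Signal – Kinase-Glo luminescence, ATP depletion format · Controls – DMSO-only wells as low control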
HNF4A DNA FP = change in binding of human HNF4 alpha to DNA; HNF4a-FITC DNA binding, fluorescence polarization, 1 h; activity change, % at 10 µM; hit rate 0.3% among 360,000; AID 1224865; in the data active = activity change above about 30%, passing the limit was not always enough
Target sequence (P41235 whole entry, looked up): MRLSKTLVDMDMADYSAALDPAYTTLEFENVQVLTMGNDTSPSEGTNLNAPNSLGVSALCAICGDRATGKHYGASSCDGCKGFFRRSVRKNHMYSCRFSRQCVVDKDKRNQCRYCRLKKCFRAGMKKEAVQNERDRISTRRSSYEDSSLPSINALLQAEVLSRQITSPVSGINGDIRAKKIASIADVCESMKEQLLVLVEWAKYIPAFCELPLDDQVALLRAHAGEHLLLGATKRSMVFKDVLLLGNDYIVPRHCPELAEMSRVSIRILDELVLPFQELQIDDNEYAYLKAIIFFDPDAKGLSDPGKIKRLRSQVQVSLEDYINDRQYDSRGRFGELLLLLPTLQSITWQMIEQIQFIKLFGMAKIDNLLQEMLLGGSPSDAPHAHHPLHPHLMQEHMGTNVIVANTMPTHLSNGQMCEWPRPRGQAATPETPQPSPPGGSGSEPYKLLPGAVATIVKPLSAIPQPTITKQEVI
Rpn11 block = Rpn11 (human) deubiquitinase inhibition | inhibition, % at 20 µM | human 26S proteasome, Ub4-pepOG fluorescence polarization; 20S core pre-blocked with epoxomicin | hit rate 0.59% among 360,000 | O00487;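 active = inhibition at 20 µM, scaled to each plate's controls, above about 33%, limit read from the data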
Neddyl inh conf = confirmation of human cullin neddylation inhibitors. calls only at 25 µM. TR-FRET cullin neddylation biochemical assay. hit rate 13% among 1,800. AID 652217. shares compounds with Neddylation inh; in the data active = inhibition above about 40%;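 note: neddylation substrate is the cullin 1 ring ligase complex with SKP2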
An asterisk follows results filed as active; i = inactive; nt = not tested or not shown; + = active, no number. Hits are enriched below; roughly 2.4% of the tested compounds scored in any of these assays.

SMILES	Neddylation inh	CSN inh	PREPL inhibitor	Tb MetRS inh	HNF4A DNA FP	Rpn11 block	Neddyl inh conf
CCCCNC(=O)C1(C)CCCCN1C(=O)c1ccno1 (stereo unspecified)	-8.6	3.6	nt	-0.2	3.5	-2.1	nt
CC(C)(O)C#Cc1ccc(CN2CCCC(CNC(=O)c3ccco3)C2)cc1 (stereo unspecified)	-5.9	-0.8	-4.8	-0.4	-2.4	2.5	nt
CCN(CC)S(=O)(=O)c1ccc2c3c(cccc13)C(=O)N2	48.5*	6.9	-2.4	-0.3	2.1	-12.9	nt
COc1cccc(/C=C/C(=O)OCC(=O)NCC2CCCCC2)c1OC	30.5*	0.9	-0.6	-0.7	-0.4	-7.6	i
COc1ccc(NC(=O)C2CCCC2)cc1S(=O)(=O)N1CCOCC1	-2.1	5.2	6.9	0.1	0.6	2.7	nt
C[C@H](O)C(=O)C1=Nc2c(nc(N)[nH]c2=O)NC1	54.6*	-3.8	2.6	-0.7	-8.6	-7.5	i
O=C(Cc1ccc([N+](=O)[O-])cc1)Nc1ccc2c(c1)C(=O)NC2=O	18.3	-0.7	-3.9	-1.0	-1.1	-6.5	nt
COC(=O)c1ccc(-c2ccc(/C=N/NC(=O)Cc3nnc(N)s3)o2)cc1	51.4*	5.2	6.5	0.4	3.2	14.3	i
CCNC(=S)Nc1cccc(S(=O)(=O)Nc2ccccc2OC)c1	-0.8	-2.5	16.7	-1.1	0.1	-0.5	nt
N#Cc1cccnc1N1CCN(C(=O)COCC(=O)O)CC1	42.4*	-0.2	-2.6	-0.5	1.3	2.8	+
CSc1nc2c(=S)[nH]c(=S)[nH]c2s1	-35.1	-3.0	nt	-1.2	-1.4	6.9	nt
CCCCCc1ccc(OCCC[n+]2ccccc2)c(CCCCC)c1	-4.8	-4.2	15.5	-1.0	4.4	13.3	nt
COCCNc1cc(C)c(C#N)c2nc3ccccc3n12	nt	26.6	2.8	-0.6	3.5	-3.7	nt
CCOC(=O)N1CCN(C(=O)c2ccc3nc(-c4ccccc4)c(-c4ccccc4)nc3c2)CC1	41.8*	3.4	-5.4	-0.4	0.3	2.2	i
CC(=O)C(Cc1ccccc1)NC(=O)CN1c2cccc3cccc(c23)S1(=O)=O (stereo unspecified)	28.2*	-3.6	2.5	-0.4	1.3	-2.1	i
COc1ccc(CCNC(=O)COc2cc(O)c3c(c2)OC(C)(C)CC3=O)cc1OC	13.4	3.6	2.6	0.9	2.6	-9.4	nt
CCCCCCCC(=O)N/N=C(\C)c1ccc(O)cc1O	42.1*	-2.9	-3.8	-1.2	1.7	-8.6	i
C[C@H]1CNC(=O)c2c(C(=O)N3CCN(C(=O)OC(C)(C)C)CC3)ncn21	5.0	-3.2	nt	-1.4	-4.2	-1.2	nt
Cn1c(=O)c2c(nc(OC3CCCCCC3)n2C)n(C)c1=O	7.0	-7.1	nt	-0.2	-2.5	-4.1	nt
CCOC(=O)Cn1nc(/C=C/c2ccccc2)ccc1=O	43.4*	5.7	-7.7	-1.4	0.3	-0.2	+
COc1ccc(N(CC(=O)NCc2ccco2)S(=O)(=O)c2ccc(C)cc2)cc1OC	4.4	3.7	-0.6	-0.5	-2.6	-1.4	nt
O=C(NCc1ccccc1)c1cc(C2COCCN2C(=O)OCCF)on1 (stereo unspecified)	2.7	0.7	nt	-0.1	-0.9	-9.3	nt
COc1cccc(/C=N/NC(N)=S)c1OCc1ccccc1Cl	19.2	-0.7	-13.1	-0.8	-1.9	5.1	nt
CC1=[N+]([O-])C(C)(C)C(c2ccc(Br)cc2)=[N+]1[O-]	-8.4	0.5	-4.8	-1.3	1.9	-1.5	nt
CCCCCCCCCCCCCCCC[n+]1ccc(/C=N/O)cc1	10.9	4.9	40.7	-0.2	39.8*	66.4*	nt
SMILES	Neddylation inh	CSN inh	PREPL inhibitor	Tb MetRS inh	HNF4A DNA FP	Rpn11 block	Neddyl inh conf
CCCSC1=N/C(=C\c2ccc([N+](=O)[O-])o2)C(=O)S1	-24.9	39.1	nt	0.2	-24.3	53.4*	nt
COC(=O)c1c(C(=O)OC)c2cc(C(=O)c3ccccc3)ccn2c1Cl	48.4*	-0.8	14.3	-0.9	2.6	7.2	i
CC(C)(C)NC(=O)C(c1ccnc2ccccc12)n1c(=O)c(-c2ccccc2)nc2ccccc21 (stereo unspecified)	45.2*	-4.5	nt	-0.8	15.4	nt	i
Cc1cc(F)ccc1S(=O)(=O)Nc1ccccc1C(=O)NC1CCN(Cc2ccccc2)CC1	46.7*	0.3	nt	-0.4	-4.0	0.1	+
CC1=C(C(=O)N(C)C)CC(CC(=O)NCc2cccc3ccccc23)C(=O)N1Cc1ccc(F)cc1 (stereo unspecified)	1.2	-6.0	nt	-0.4	4.9	-1.1	nt
CC(C)CNC(=O)CCCSc1nc2ccccc2[nH]1	-2.3	-2.4	2.7	-0.6	-2.4	-2.8	nt
CN(C(=O)CN1C(=O)c2cccc(N)c2C1=O)C1CCCCC1	nt	-2.7	-4.1	0.0	-18.1	-30.0	nt
Cc1ccc([C@@H]2CC=C(C(=O)O)[C@H](c3ccc(Cl)cc3)N2S(=O)(=O)c2ccccc2C)cc1	-3.1	-1.4	12.2	0.0	-1.5	6.7	nt
COc1ccc(C(=O)Cn2c(=O)c(CCC(=O)O)nn3c4ccccc4nc23)cc1OC	39.1*	0.0	17.2	0.0	-1.9	1.3	+
Nc1c(Cl)cc(Cl)cc1C(=O)OCC(=O)N1CCCC1	nt	-4.7	8.0	-0.3	-2.9	-6.7	nt
COc1ccc(-c2nn(-c3ccccc3)cc2C2CC(c3cccs3)=NN2C(=O)CCCC(=O)O)cc1 (stereo unspecified)	47.3*	0.0	-1.2	0.1	-2.5	-3.4	i
COc1ccc(-c2cccc(N3CCN(c4ccccn4)CC3)n2)cc1OC	nt	-1.8	nt	-0.5	3.1	-14.3	nt
CCc1cc(=O)oc2cc(OC(C)C(=O)N3CC[C@@]4(O)CCCC[C@H]4C3)ccc12 (stereo partly specified)	33.5	-3.0	nt	-0.2	12.5	0.9	nt
COc1ccccc1-c1sc2cc3c(cc2c1C#Cc1cncn1C)OCO3	30.2*	3.5	13.8	-0.6	-4.6	5.1	+
CCOC(=O)Cn1nc(/C=C/c2ccc(C)cc2)ccc1=O	nt	3.0	4.7	-0.7	-0.2	-2.6	nt
COc1ccccc1NC(=O)NNC(=O)c1ccc2ccccc2c1O	39.7*	1.1	nt	0.2	-1.3	-6.4	i
COc1ccc(-c2sc(Nc3cccc4ccccc34)n[n+]2C)c(C)c1C	31.9*	-1.8	nt	-0.2	4.0	1.1	i
Cc1ccc[n+](CC(=O)Nc2ccc([N+](=O)[O-])cc2)c1	-28.1	3.7	17.2	-0.8	3.1	-1.0	nt
Cc1nc2ccc(-c3nc4ccccc4[nH]3)cc2[nH]1	46.7*	1.1	1.3	0.1	0.1	-3.9	i
CS(=O)(=O)N(CC(=O)N1CCN(Cc2ccccc2)CC1)c1ccccc1Br	1.8	-2.6	0.9	-0.8	-2.1	-6.7	nt
